Source: ChEMBL document CHEMBL4000256, “Light-Regulated NO Release as a Novel Strategy To Overcome Doxorubicin Multidrug Resistance” (ACS Med Chem Lett, 2017)
The source made the active and inactive calls. No cut-off for these calls is given here.

Legend:
M14 = experiment: Dark toxicity in human M14 cells assessed as increase in nitrite levels at 5 uM measured after 20 mins by Griess reagent based spectrophotometric method; format: cell-based; settings: m14, 20 min
[1] = biological target: T1, ATP-binding cassette sub-family C member 4 (Homo sapiens, UniProt O15439); experiment: Inhibition of MRP4 in 7 mW/cm'2 irradiated human M14 cells assessed as nitration of tyrosine in MRP4 at 5 uM measured after 20 mins by immunoblotting
T1 sequence (O15439 whole entry): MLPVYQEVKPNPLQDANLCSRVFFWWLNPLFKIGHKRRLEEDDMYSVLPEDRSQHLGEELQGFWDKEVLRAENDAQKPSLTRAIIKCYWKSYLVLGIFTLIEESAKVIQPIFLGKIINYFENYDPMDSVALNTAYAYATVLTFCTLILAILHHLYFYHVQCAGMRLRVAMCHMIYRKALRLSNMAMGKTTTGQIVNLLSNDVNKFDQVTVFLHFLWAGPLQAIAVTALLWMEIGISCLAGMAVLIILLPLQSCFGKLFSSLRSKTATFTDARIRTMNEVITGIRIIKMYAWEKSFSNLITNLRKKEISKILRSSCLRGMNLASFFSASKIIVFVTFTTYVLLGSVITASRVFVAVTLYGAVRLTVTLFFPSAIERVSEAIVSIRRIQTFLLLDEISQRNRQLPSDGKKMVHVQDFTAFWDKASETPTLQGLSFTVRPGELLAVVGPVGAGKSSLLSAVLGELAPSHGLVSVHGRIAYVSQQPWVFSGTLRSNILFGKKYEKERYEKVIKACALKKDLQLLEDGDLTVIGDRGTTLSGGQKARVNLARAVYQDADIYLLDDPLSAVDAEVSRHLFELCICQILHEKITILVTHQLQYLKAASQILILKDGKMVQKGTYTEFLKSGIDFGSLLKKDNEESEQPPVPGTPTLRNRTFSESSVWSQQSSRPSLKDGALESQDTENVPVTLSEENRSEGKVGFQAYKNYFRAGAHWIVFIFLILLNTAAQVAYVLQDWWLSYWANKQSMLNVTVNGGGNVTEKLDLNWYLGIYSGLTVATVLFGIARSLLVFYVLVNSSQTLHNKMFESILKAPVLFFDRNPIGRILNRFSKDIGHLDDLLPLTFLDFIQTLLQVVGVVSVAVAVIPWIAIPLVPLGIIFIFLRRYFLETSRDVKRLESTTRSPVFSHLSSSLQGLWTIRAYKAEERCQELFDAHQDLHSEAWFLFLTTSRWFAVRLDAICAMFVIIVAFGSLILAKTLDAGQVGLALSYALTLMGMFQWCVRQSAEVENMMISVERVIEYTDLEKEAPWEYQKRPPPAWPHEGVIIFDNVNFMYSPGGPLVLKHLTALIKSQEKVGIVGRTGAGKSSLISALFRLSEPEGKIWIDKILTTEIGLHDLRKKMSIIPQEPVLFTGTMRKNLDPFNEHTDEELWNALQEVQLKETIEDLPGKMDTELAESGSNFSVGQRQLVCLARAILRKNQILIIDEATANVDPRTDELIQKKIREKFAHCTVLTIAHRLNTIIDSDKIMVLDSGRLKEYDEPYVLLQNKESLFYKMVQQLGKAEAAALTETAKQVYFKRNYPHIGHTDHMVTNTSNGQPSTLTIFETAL
How it was run: (§1)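 M14 melanoma cells held 20 min at room temperature in PBS under 400 nm light (7 mW/cm2) with 5 μM compound, alone or with equimolar doxorubicin. Nitrated ABC transporters (Pgp, MRP1, MRP4, BCRP) detected by immunoblot.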

[2] = biological target: T2, Multidrug resistance-associated protein 1 (Homo sapiens, UniProt P33527); experiment: Inhibition of MRP1 in 7 mW/cm'2 irradiated human M14 cells assessed as nitration of tyrosine in MRP1 at 5 uM measured after 20 mins by immunoblotting; how it was run: as §1
[3] = biological target: T1, ATP-binding cassette sub-family C member 4; experiment: Inhibition of MRP4 in 7 mW/cm'2 irradiated human M14 cells assessed as reduction in MRP4 ATPase activity at 5 uM measured after 20 mins by spectrophotometric method
How it was run: (§2)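 M14 melanoma cells held 20 min at room temperature in PBS under 400 nm light (7 mW/cm2) with 5 μM compound, alone or with equimolar doxorubicin. Transporter ATPase activity then measured; n = 3.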

Homo sapiens [4] = species: Homo sapiens; experiment: Inhibition of Pgp in 7 mW/cm'2 irradiated human M14 cells assessed as reduction in P-gp ATPase activity at 5 uM measured after 20 mins by spectrophotometric method; how it was run: as §2
[5] = Induction of NO release in pH 7.4 PBS irradiated with 7 mW/cm2 light at 100 uM after 0.5 hrs by Griess assay
How it was run: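 Cell-free solution, 100 μM, in PBS (pH 7.4, 10 mM, 3% DMSO) irradiated at 400 nm (7 mW/cm2) for varying times. Nitrite generated is quantified by Griess assay.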

[6] = biological target: T2, Multidrug resistance-associated protein 1; experiment: Inhibition of MRP1 in 7 mW/cm'2 irradiated human M14 cells assessed as reduction in MRP1 ATPase activity at 5 uM measured after 20 mins by spectrophotometric method; how it was run: as §2
H9c2 [7] = experiment: Dark toxicity against rat H9c2 cells at 5 uM measured after 20 mins by spectrophotometric method; format: cell-based; settings: h9c2, 20 min
How it was run: (§3)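 Human fibroblasts or rat H9c2 cardiomyocytes kept 20 min at room temperature in PBS, either in the dark or irradiated at λexc 400 nm, 7 mW/cm2, with or without 5 μM test agent. Cytotoxicity measured in triplicate; means ± SD, n = 3.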

Fibroblast [8] = experiment: Dark toxicity against human fibroblasts at 5 uM measured after 20 mins by spectrophotometric method; format: cell-based; how it was run: as §3
Homo sapiens [9] = species: Homo sapiens; experiment: Inhibition of Pgp in 7 mW/cm'2 irradiated human M14 cells assessed as nitration of tyrosine in pgp at 5 uM measured after 20 mins by immunoblotting; how it was run: as §1
Fibroblast [10] = experiment: Cytotoxicity against 7 mW/cm'2 irradiated human fibroblasts at 5 uM measured after 20 mins by spectrophotometric method; format: cell-based; how it was run: as §3
H9c2 [11] = experiment: Cytotoxicity against 7 mW/cm'2 irradiated rat H9c2 cells at 5 uM measured after 20 mins by spectrophotometric method; format: cell-based; settings: h9c2, 20 min; how it was run: as §3

T2 sequence (P33527 whole entry): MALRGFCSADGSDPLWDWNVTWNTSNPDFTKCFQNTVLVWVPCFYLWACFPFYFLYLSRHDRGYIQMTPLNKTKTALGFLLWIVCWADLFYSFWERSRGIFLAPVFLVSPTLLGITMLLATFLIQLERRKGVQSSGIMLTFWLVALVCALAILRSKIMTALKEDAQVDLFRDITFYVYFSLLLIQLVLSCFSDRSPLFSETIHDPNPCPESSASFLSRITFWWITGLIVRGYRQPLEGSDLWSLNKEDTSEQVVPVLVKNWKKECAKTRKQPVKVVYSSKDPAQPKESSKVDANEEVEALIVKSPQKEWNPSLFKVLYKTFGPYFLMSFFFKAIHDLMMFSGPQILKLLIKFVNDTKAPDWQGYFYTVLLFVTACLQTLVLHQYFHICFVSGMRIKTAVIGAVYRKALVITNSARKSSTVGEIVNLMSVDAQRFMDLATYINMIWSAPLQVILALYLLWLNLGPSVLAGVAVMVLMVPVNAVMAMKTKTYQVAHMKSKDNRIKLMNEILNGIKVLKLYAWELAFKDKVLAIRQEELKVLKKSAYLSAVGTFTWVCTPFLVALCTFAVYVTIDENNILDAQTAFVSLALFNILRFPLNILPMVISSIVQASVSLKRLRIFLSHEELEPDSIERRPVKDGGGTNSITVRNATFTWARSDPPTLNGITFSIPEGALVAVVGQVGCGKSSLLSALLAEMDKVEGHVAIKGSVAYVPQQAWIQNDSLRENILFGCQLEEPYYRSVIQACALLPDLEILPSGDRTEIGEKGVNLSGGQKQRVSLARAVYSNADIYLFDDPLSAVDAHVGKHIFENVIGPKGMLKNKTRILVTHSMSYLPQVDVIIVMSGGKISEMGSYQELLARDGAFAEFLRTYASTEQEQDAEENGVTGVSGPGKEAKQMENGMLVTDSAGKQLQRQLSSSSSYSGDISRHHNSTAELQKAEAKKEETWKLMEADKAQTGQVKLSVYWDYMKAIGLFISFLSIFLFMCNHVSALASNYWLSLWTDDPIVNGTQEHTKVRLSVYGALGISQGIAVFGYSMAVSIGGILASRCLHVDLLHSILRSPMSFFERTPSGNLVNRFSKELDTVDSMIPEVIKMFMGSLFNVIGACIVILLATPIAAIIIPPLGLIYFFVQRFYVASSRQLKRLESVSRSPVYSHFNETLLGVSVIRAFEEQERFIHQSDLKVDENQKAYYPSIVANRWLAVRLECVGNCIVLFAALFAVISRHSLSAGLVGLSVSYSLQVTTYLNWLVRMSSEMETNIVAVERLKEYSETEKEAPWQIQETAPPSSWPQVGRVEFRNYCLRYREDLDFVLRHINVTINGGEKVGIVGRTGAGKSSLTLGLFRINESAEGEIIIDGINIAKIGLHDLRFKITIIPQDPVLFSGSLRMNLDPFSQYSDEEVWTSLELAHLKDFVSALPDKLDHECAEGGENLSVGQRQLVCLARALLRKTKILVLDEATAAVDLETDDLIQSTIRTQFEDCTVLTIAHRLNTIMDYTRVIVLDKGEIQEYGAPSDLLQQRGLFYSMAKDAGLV

SMILES	Activity (M14)	inhibition (INH) [1]	inhibition (INH) [2]	inhibition (INH) [3]	inhibition (Homo sapiens [4])	Activity [5]	inhibition (INH) [6]	Activity (H9c2 [7])	Activity (Fibroblast [8])	inhibition (Homo sapiens [9])	Activity (Fibroblast [10])	Activity (H9c2 [11])
COc1cccc2c1C(=O)c1c(O)c3c(c(O)c1C2=O)C[C@@](O)(C(=O)COC(=O)c1ccc(C(=O)NCCCNc2ccc([N+](=O)[O-])c(C(F)(F)F)c2)cc1)C[C@@H]3O[C@H]1C[C@H](N)[C@H](O)[C@H](C)O1.Cl	Non-Toxic	Active	Active	Active	Active	Active	Active	Non-Toxic	Non-Toxic	Active	Non-Toxic	Non-Toxic
NCCCNc1ccc([N+](=O)[O-])c(C(F)(F)F)c1	Non-Toxic	Active	Active	Active	Active	Active	Active	Non-Toxic	Non-Toxic	Active	Non-Toxic	Non-Toxic
